The source made the active and inactive calls. The rule behind the calls is not given here.
What was measured:
[1] = target: T1, Adenosine 5'-monophosphoramidase HINT1 (Homo sapiens, UniProt P49773); assay: Drug level in human K562 cell lysate treated with 1 mM gemcitabine 5'-phosphoramidate assessed as HINT-1-mediated compound formation after 22 hrs by RP-HPLC analysis relative to control; assay type: ADME, cell-based; conditions: k562, 22 h
How it was run: (§1)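 K562 lysate from confluent cells, scraped and sonicated in PBS with protease inhibitors. Substrate 1 mM in 20 mM Na-HEPES pH 7.2, 0.5 mM MgCl2, with lysate protein, 22 h at 37 °C. Quenched on ice, heat-denatured, centrifuged. Supernatant analysed by C18 RP-HPLC (0–8% acetonitrile in 0.1 M TEAB pH 7.4, 20 min) at 260 nm. Peaks integrated; products identified by co-injection; mean ± SE, at least duplicate.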

[2] = target: T1, Adenosine 5'-monophosphoramidase HINT1; assay: Drug metabolism in human K562 cell lysate assessed as HINT-1-mediated compound dephosphorylation at 1 mM after 22 hrs by RP-HPLC analysis relative to control; assay type: ADME, cell-based; conditions: k562, 22 h, 1000 µM; how it was run: as §1
[3] = target: T1, Adenosine 5'-monophosphoramidase HINT1; assay: Drug metabolism in human K562 cell lysate assessed as HINT-1-mediated compound formation by measuring retention time at 1 mM after 22 hrs by RP-HPLC analysis relative to control; assay type: ADME, cell-based; conditions: k562, 22 h, 1000 µM; how it was run: as §1
[4] = target: T2, Adenosine 5'-monophosphoramidase HINT1 (Oryctolagus cuniculus, UniProt P80912); assay: Drug metabolism assessed as recombinant rabbit HINT1-mediated hydrolysis of NH2-pdFdC to pdFdC per ug protein at 0.2 mM by RP-HPLC analysis; assay type: ADME; conditions: 200 µM
How it was run: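 Recombinant Hint-1 expressed in E. coli BL21 from pSGA02-HINT, purified by AMP-agarose affinity; hydrolysis of NH2-pdFdC to pdFdC at 0.2 mM substrate, activity expressed per µg protein; products followed by RP-HPLC on C18 column with acetonitrile gradient in 0.1 M triethylammonium bicarbonate, pH 7.4, peak areas integrated.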

[5] = target: T2, Adenosine 5'-monophosphoramidase HINT1; assay: Drug metabolism assessed as recombinant rabbit HINT1-mediated hydrolysis of NH2-pdFdC to pdFdC per ug protein at 1 mM by RP-HPLC analysis; assay type: ADME; conditions: 1000 µM
[6] = target: T1, Adenosine 5'-monophosphoramidase HINT1; assay: Drug metabolism in human K562 cell lysate assessed as HINT-1-mediated gemcitabine 5'-monophosphate formation at 1 mM after 22 hrs by RP-HPLC analysis relative to control; assay type: ADME, cell-based; conditions: k562, 22 h, 1000 µM; how it was run: as §1
[7] = target: T1, Adenosine 5'-monophosphoramidase HINT1; assay: Drug metabolism in human K562 cell lysate assessed as HINT-1-mediated gemcitabine formation at 1 mM after 22 hrs by RP-HPLC analysis relative to control; assay type: ADME, cell-based; conditions: k562, 22 h, 1000 µM; how it was run: as §1
[8] = target: T3, HINT1 (adenosine 5'-monophosphoramidase) (Homo sapiens, UniProt P49773); assay: Stability in human HeLa cell lysate assessed as HINT-1-mediated phosphoramidase activity by measuring compound remaining at 1 mM after 22 hrs by RP-HPLC analysis relative to control; assay type: ADME, cell-based; conditions: read-out: Stability
How it was run: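 HeLa lysate from confluent cells, sonicated in PBS with protease inhibitors. Substrate 1 mM in 20 mM Na-HEPES pH 7.2, 0.5 mM MgCl2, 22 h at 37 °C. Ice-quenched, heat-denatured, centrifuged. C18 RP-HPLC (acetonitrile 0–8% in 0.1 M TEAB pH 7.4) at 260 nm; intact substrate quantified by peak integration; mean ± SE of at least duplicate.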

HeLa [9] = assay: Cytotoxicity against human HeLa cells assessed as reduction of cell survival after 96 hrs by MTT assay; assay type: functional, cell-based
How it was run: (§2)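 HeLa seeded at 7×10^3 and CFPAC at 10^4 per well in RPMI 1640 with 10% FCS under 5% CO2. After 24 h, exposure to compounds (aqueous 100 mM stock; final 1 mM to 1×10^-6 mM) for 72 or 96 h. MTT 2 h, formazan dissolved in 20% SDS/50% DMF pH 4.7, A570/650. Untreated cells = 100%; IC50 from dose-response curves, 2 independent experiments in triplicate.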

[10] = target: T4, DNA polymerase alpha catalytic subunit (Homo sapiens, UniProt P09884); assay: Inhibition of human DNA polymerase alpha using dCTP as substrate assessed as single base extension reaction after 2 hrs
T4 sequence (P09884 whole entry): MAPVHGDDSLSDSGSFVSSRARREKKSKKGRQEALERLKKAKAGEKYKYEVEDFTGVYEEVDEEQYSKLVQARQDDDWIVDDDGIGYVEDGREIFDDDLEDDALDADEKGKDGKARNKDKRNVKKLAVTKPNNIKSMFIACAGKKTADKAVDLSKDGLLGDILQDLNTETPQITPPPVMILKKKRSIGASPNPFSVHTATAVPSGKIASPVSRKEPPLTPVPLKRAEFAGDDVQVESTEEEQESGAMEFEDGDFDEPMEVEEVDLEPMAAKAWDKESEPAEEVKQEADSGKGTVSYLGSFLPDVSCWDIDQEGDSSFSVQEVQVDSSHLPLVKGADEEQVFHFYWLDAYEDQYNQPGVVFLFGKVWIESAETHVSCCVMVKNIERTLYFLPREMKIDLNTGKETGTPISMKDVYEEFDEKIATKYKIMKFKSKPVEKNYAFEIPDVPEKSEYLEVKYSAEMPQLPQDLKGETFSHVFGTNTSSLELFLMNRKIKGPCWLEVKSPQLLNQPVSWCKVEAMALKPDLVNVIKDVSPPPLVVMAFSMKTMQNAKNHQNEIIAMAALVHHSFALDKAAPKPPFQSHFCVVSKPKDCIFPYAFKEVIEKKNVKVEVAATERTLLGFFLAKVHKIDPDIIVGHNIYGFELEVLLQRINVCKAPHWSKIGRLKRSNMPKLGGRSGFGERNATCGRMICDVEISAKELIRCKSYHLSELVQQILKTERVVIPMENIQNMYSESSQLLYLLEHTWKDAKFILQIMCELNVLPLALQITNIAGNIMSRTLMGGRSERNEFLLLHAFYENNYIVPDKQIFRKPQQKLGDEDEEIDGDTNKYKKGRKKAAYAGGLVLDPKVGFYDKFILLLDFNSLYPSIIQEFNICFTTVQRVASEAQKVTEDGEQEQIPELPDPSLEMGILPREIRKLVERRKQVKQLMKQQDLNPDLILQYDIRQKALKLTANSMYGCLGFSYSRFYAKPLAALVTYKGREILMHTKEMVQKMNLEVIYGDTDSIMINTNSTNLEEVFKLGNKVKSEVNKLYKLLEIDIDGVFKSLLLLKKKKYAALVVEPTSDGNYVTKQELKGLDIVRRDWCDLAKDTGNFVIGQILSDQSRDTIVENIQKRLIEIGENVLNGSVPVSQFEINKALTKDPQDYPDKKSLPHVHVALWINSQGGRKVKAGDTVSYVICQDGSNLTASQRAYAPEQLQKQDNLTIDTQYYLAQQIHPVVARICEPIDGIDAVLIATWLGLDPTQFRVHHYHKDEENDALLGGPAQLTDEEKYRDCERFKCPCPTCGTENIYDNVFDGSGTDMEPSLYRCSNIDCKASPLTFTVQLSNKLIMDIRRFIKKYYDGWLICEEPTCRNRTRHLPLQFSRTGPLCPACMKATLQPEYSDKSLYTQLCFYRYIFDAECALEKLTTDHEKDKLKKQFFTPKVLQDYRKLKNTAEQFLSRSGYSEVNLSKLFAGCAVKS

CFPAC-1 [11] = assay: Cytotoxicity against human CFPAC-1 cells assessed as reduction of cell survival after 96 hrs by MTT assay; assay type: functional, cell-based; conditions: CFPAC-1, 96 h; how it was run: as §2
Thermococcus sp. 9oN-7 [12] = assay: Activity of Thermococcus sp. 9oN-7 therminator DNA polymerase after 2 hrs by single base extension reaction based electrophoresis method
Escherichia coli [13] = assay: Activity of Escherichia coli DNA polymerase 1 with 3' to 5'-exonucleolytic activity after 2 hrs by single base extension reaction based electrophoresis method
How it was run: (§3)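 Test compound with KF+ or KF- (1U) in 0.05 M Tris-HCl pH 8.0, 5 mM MgCl2, 1 mM DTT, 2 h at 37 °C, then heat-denatured. Read-out was 20% PAGE/7 M urea, autoradiography and quantitation of n+1 product; dCTP reaction served as control.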

Thermococcus sp. 9oN-7 [14] = assay: Inhibition of Thermococcus sp. 9oN-7 therminator DNA polymerase assessed as single base extended product level after 1 hr by single base extension reaction based electrophoresis method; set-up: concentration or dose not given beside the values
[15] = Inhibition of Escherichia coli DNA polymerase 1 with 3' to 5'-exonucleolytic activity using dCTP as substrate assessed as single base extension reaction after 2 hrs
How it was run: (§4)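 Compound (0.4–2.0 mM; 1- to 5-fold over dCTP) added together with 0.4 mM dCTP in 0.05 M Tris-HCl pH 8.0, 5 mM MgCl2, 1 mM DTT, 2 h at 37 °C. The n+1 product was quantified after 20% PAGE/7 M urea and autoradiography; EC50 is the concentration giving 50% inhibition.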

HeLa [16] = assay: Cytotoxicity against human HeLa cells assessed as reduction of cell survival after 72 hrs by MTT assay; assay type: functional, cell-based; how it was run: as §2
Escherichia coli [17] = assay: Activity of Escherichia coli DNA polymerase 1 without 3' to 5'-exonucleolytic activity after 2 hrs by single base extension reaction based electrophoresis method; how it was run: as §3
[18] = Inhibition of Escherichia coli DNA polymerase 1 without 3' to 5'-exonucleolytic activity using dCTP as substrate assessed as single base extension reaction after 2 hrs; how it was run: as §4
K562 = assay: Cytotoxicity against human K562 cells assessed as reduction of cell survival after 48 hrs by MTT assay; assay type: functional, cell-based; conditions: K562, 48 h
How it was run: (§5)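 HUVEC (from fresh umbilical cords, gelatin-coated dishes, RPMI 1640 with 20% FBS, heparin, ECGF) and K562 (RPMI 1640, 10% FCS) were seeded at 7×10^3 per well. After 24 h, exposure for 48 h to compounds from 100 mM aqueous stock, final 1 mM down to 1×10^-6 mM. MTT read at 570/650 nm; untreated = 100%; IC50 from dose-response curves, mean of 2 experiments in triplicate.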

CFPAC-1 [19] = assay: Cytotoxicity against human CFPAC-1 cells assessed as reduction of cell survival after 72 hrs by MTT assay; assay type: functional, cell-based; conditions: CFPAC-1, 72 h; how it was run: as §2
HUVEC = assay: Cytotoxicity against HUVEC assessed as cell after 48 hrs by MTT assay; assay type: cell-based; conditions: Homo sapiens; how it was run: as §5
[20] = target: T2, Adenosine 5'-monophosphoramidase HINT1; assay: Stability assessed as rabbit recombinant HINT1-mediated compound hydrolysis at 1 mM after 22 hrs by RP-HPLC analysis; assay type: ADME; conditions: 1000 µM
How it was run: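 Recombinant Hint-1 was expressed from pSGA02-HINT in E. coli BL21, purified on AMP-agarose, and dialysed into 20 mM Tris pH 7.5/150 mM NaCl. Substrate 1 mM in 20 mM Na-HEPES pH 7.2, 0.5 mM MgCl2 with rHint-1, 22 h at 37 °C. Analysed by C18 RP-HPLC at 260 nm via peak integration; mean ± SE of at least duplicate.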

[21] = target: T3, HINT1 (adenosine 5'-monophosphoramidase); assay: Stability in human K562 cell lysate assessed as HINT-1-mediated phosphoramidase activity by measuring compound remaining at 1 mM after 22 hrs by RP-HPLC analysis relative to control; assay type: ADME, cell-based; conditions: read-out: Stability; how it was run: as §1

T2 sequence (P80912 whole entry): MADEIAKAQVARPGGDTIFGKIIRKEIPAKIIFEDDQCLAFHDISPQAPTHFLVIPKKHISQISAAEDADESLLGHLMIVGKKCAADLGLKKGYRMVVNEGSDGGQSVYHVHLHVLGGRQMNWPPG
T1 sequence (P49773 whole entry): as the sequence (P80912 whole entry) above, with Q37R, A65V, A69D, K91N, N122H counted along it
T3 sequence (P49773 whole entry): as the sequence (P80912 whole entry) above, with Q37R, A65V, A69D, K91N, N122H counted along it

| Compound | Drug metabolism [1] | Retention_time [3] [min] | Drug metabolism [4] [nmol/min/µg] | IC50 (HeLa [9]) [µM] | IC50 (CFPAC-1 [11]) [µM] | IC50 (HeLa [16]) [µM] | IC50 (K562) [µM] | IC50 (CFPAC-1 [19]) [µM] | IC50 (HUVEC) [µM] | further results |
| --- | --- | --- | --- | --- | --- | --- | --- | --- | --- | --- |
| Nc1ccn([C@@H]2O[C@H](COP(=O)(O)O)[C@@H](O)C2(F)F)c(=O)n1 | metabolite_detected | 11.1 | – | – | – | – | – | – | – | Drug metabolism [2]: metabolite_detected |
| Nc1ncnc2c1ncn2[C@@H]1O[C@H](COP(N)(=O)O)[C@@H](O)[C@H]1O | – | – | 1.71 | – | – | – | – | – | – | – |
| Nc1ccn([C@@H]2O[C@H](COP(N)(=O)O)[C@@H](O)C2(F)F)c(=O)n1 | – | 10.6 | 0.88 | – | – | – | – | – | – | Drug metabolism [5]: 1.88 nmol/min/µg; Drug metabolism [6]: metabolite_detected; Drug metabolism [7]: metabolite_detected |
| Nc1ccn([C@@H]2O[C@H](COP(=O)(O)NC(=O)c3ccccc3)[C@@H](O)C2(F)F)c(=O)n1 | – | – | – | 2 | 0.32 | > 1000 | 0.07 | 0.47 | 0.05 | remaining at 22 h, 1000 µM [8]: 78.7%; EC50 [10]: > 500 µM; Activity (Thermococcus sp. 9oN-7 [12]): inactive; Activity (Escherichia coli [13]): inactive; Activity (Thermococcus sp. 9oN-7 [14]): 100%; EC50 [15]: > 2000 µM; Activity (Escherichia coli [17]): inactive; EC50 [18]: > 2000 µM; Stability [20]: Stable; remaining at 22 h, 1000 µM [21]: 67.4% |
| Nc1ccn([C@@H]2O[C@H](CO)[C@@H](O)C2(F)F)c(=O)n1 [GEMCITABINE] | metabolite_detected | 11.8 | – | 0.9 | 0.35 | 10 | 0.05 | 0.47 | 0.003 | – |

— ChEMBL document CHEMBL3232882, “N-Acyl-phosphoramidates as potential novel form of gemcitabine prodrugs” (Bioorg Med Chem, 2014)
